The values below come from ChEMBL document CHEMBL5712070, “Discovery of a chemical probe for the L3MBTL3 methyllysine reader domain” (Nat Chem Biol, 2013).

Active and inactive are the calls of the source. The rule behind the calls is not given here.

For series [1], the species on record is Homo sapiens. Kind of series: Binding affinity to L3MBTL3 D381A mutant (unknown origin) by ITC assay.
Series [2] concerns the target T1, Lethal(3)malignant brain tumor-like protein 3 (Homo sapiens, UniProt Q96JM7).
T1 sequence (Q96JM7 whole entry): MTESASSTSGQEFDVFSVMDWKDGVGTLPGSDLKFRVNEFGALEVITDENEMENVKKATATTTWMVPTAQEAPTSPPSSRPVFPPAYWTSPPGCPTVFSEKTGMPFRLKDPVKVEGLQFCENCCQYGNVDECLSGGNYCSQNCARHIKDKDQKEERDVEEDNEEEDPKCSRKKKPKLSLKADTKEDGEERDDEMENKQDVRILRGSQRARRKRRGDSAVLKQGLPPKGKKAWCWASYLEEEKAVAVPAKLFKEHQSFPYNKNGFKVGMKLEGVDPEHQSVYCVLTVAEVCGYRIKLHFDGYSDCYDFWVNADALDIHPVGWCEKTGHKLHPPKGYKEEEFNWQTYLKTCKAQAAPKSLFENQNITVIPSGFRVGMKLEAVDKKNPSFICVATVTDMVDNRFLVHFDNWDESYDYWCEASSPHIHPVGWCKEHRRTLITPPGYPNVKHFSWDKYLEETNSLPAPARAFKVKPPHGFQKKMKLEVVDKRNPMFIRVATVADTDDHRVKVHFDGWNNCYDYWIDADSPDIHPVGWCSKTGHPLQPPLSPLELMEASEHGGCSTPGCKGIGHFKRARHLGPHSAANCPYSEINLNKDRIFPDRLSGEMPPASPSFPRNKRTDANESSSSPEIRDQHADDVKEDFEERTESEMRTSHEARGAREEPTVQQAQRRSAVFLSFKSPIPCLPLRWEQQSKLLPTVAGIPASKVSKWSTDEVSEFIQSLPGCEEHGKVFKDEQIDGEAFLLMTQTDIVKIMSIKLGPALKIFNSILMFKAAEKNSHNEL
Kind of series: Binding affinity to L3MBTL3 (unknown origin) by ITC assay. For orientation: Isothermal titration calorimetry measures the heat released or taken up as one component is titrated into another.

The target in series [3] is Muscarinic acetylcholine receptor M2 (Homo sapiens, UniProt P08172). Kind of series: Antagonist activity at human M2 receptor assessed as reduction in acetylcholine-induced response by Schild analysis. The class given is functional. To be noted: read-out: pA2 (converted).
Chain of Muscarinic acetylcholine receptor M2 (P08172 whole entry): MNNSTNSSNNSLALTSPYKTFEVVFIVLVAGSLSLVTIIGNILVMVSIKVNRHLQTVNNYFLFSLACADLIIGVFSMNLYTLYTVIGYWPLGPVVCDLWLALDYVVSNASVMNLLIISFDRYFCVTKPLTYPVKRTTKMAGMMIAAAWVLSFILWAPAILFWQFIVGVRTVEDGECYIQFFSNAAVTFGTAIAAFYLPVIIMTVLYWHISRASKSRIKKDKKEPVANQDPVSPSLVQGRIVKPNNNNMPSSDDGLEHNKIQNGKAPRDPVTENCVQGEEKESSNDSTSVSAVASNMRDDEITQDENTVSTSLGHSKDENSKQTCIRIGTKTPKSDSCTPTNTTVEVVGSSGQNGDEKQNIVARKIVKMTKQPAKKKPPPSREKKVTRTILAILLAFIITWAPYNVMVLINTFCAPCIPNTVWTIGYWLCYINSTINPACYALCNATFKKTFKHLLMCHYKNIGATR
The target in series [4] is T2, Muscarinic acetylcholine receptor M1 (Homo sapiens, UniProt P11229).
T2 sequence (P11229 whole entry): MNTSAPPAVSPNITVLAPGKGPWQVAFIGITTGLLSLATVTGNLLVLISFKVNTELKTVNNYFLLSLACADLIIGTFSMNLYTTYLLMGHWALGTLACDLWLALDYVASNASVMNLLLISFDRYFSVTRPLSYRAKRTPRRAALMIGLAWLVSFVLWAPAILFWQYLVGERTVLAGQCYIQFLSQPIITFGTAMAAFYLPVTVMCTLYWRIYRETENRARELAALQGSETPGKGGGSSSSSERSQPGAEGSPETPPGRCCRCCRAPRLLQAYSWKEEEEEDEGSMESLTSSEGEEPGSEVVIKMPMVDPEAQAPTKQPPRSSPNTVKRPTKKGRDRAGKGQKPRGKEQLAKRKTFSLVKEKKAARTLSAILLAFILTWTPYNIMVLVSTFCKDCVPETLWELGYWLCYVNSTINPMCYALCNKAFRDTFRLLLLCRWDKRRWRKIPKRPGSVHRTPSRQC
Kind of series: Antagonist activity at human M1 receptor assessed as reduction in acetylcholine-induced response by Schild analysis. It is filed as functional. The settings on record: read-out: pA2 (converted).

In series [5] the target is Muscarinic acetylcholine receptor M1 (Homo sapiens) (UniProt P11229). As to the kind of experiment: Agonist activity at human M1 receptor. The class given is functional.
Series [6] is described as follows: Stability assessed as compound degradation after 72 hrs in presence of in cell media. It is filed as physicochemical. An outline of the steps: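 Compound incubated in cell medium with or without HEK293 cells for 72 hours, then examined for degradation products.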
The target in series [7] is Chromobox protein homolog 7 (Homo sapiens, UniProt O95931). As to the kind of experiment: Inhibition of chromo domain containing CBX7 (unknown origin) using H4K20me2 peptide by Alpha-Screen methylated histone peptide competition assay. (Bead proximity is the source of the signal in Alpha formats.)
Chain of Chromobox protein homolog 7 (O95931 whole entry, the tested form may be a part): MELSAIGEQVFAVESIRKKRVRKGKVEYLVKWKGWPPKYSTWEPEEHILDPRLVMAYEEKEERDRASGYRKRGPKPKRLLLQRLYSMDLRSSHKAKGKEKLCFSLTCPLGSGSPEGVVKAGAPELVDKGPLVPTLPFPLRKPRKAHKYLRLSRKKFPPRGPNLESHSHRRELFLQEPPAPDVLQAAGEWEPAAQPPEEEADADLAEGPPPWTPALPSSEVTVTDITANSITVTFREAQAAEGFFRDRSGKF
In series [8] the target is PHD finger protein 23 (Homo sapiens, UniProt Q9BUL5). As to the kind of experiment: Inhibition of PHD finger domain containing PHF23 (unknown origin) using H4K20me2 peptide by Alpha-Screen methylated histone peptide competition assay.
Chain of PHD finger protein 23 (Q9BUL5 whole entry, the tested form may be a part): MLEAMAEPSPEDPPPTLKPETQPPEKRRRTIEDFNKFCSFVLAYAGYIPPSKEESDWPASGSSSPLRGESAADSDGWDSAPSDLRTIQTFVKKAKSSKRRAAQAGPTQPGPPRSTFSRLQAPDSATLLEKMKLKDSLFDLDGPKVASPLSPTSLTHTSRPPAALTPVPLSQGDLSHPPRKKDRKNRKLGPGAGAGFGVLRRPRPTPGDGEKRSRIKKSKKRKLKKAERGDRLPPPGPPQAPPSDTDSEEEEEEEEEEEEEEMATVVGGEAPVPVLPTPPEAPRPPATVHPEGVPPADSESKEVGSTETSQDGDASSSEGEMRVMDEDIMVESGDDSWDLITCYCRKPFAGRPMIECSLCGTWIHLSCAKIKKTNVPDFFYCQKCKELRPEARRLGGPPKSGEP
For series [9], the species on record is Homo sapiens. Kind of series: Binding affinity to histone demethylase (unknown origin) assessed as change in melting temperature at 50 uM by Differential scanning fluorimetry relative to control. Background: In DSF a fluorescence change marks the thermal transition of the protein.
Series [10] deals with Sodium-dependent dopamine transporter (Homo sapiens, UniProt Q01959). Kind of series: Inhibition of DAT (unknown origin) by radioligand binding assay.
Chain of Sodium-dependent dopamine transporter (Q01959 whole entry): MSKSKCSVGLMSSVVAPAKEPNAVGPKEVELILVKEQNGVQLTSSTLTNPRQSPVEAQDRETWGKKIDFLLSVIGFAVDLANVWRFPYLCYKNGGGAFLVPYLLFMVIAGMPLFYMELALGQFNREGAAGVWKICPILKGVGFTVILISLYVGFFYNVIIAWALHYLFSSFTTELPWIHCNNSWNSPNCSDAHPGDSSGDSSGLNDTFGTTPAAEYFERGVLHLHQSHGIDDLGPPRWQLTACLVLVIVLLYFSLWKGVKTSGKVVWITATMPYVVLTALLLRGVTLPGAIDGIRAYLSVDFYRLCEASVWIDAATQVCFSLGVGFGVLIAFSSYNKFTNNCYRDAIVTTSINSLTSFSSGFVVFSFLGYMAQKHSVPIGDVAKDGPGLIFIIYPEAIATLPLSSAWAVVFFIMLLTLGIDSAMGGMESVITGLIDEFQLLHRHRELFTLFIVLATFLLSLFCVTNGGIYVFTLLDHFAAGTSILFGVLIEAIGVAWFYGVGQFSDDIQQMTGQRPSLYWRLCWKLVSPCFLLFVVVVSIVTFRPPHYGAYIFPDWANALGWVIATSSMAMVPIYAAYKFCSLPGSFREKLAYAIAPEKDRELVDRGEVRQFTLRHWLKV
In series [11] the target is Kappa-type opioid receptor (Homo sapiens, UniProt P41145). Kind of series: Inhibition of KOR (unknown origin) by radioligand binding assay.
Chain of Kappa-type opioid receptor (P41145 whole entry): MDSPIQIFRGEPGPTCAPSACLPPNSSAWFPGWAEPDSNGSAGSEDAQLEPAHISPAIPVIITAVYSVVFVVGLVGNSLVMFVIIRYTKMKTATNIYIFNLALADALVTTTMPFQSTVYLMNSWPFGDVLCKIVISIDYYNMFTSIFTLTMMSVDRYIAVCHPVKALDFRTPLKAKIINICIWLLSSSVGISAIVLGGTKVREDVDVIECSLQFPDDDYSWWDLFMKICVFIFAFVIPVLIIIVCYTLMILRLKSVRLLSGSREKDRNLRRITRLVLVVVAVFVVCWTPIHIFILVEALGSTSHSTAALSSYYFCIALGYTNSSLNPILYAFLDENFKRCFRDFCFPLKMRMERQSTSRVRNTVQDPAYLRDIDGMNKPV
For series [12], the target named is T2, Muscarinic acetylcholine receptor M1. Kind of series: Inhibition of M1 receptor (unknown origin) by radioligand binding assay. An outline of the steps: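 Radioligand competition binding; the value is reported as a Ki.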
Series [13] deals with Muscarinic acetylcholine receptor M3 (Homo sapiens, UniProt P20309). Kind of series: Inhibition of M3 receptor (unknown origin) by radioligand binding assay.
Chain of Muscarinic acetylcholine receptor M3 (P20309 whole entry): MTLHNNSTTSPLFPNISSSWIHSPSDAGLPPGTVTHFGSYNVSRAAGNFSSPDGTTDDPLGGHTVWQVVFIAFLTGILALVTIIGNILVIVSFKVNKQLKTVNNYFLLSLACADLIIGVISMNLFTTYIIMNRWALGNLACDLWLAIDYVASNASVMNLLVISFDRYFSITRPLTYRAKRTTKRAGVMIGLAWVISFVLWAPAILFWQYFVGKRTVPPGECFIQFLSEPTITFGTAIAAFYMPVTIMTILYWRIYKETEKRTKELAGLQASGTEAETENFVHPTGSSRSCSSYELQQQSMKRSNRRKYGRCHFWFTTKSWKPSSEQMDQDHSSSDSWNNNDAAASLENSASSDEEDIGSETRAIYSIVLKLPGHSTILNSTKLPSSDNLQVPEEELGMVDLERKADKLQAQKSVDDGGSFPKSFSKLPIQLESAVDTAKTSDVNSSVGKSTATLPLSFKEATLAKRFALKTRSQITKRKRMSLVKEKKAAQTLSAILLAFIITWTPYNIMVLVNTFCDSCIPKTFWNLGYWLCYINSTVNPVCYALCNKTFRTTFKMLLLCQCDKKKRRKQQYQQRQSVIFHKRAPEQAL
Series [14] concerns the target Muscarinic acetylcholine receptor M4 (Homo sapiens, UniProt P08173). As to the kind of experiment: Inhibition of M4 receptor (unknown origin) by radioligand binding assay.
Series [15] concerns the target T2, Muscarinic acetylcholine receptor M1. Kind of series: Inhibition of M1 receptor (unknown origin) by Ca2+ mobilization assay. The class given is functional.
Series [16] concerns the target Receptor-type tyrosine-protein kinase FLT3 (Homo sapiens) (UniProt P36888). As to the kind of experiment: Inhibition of FLT3 (unknown origin) at 10 uM relative to control.
In series [17] the target is T3, Lethal(3)malignant brain tumor-like protein 3 (Homo sapiens) (UniProt Q96JM7).
T3 sequence (whole entry): T1 sequence (Q96JM7 whole entry)
As to the kind of experiment: Binding affinity to GFP-tagged full length L3MBTL3 (unknown origin) assessed as protein half life at 1 uM.

The target of series [18] is T3, Lethal(3)malignant brain tumor-like protein 3 (Homo sapiens). Kind of series: Binding affinity to GFP-3MBT tagged L3MBTL3 (unknown origin) assessed as protein half life at 1 uM.
The target is the same in series [19]. To be noted: dose 0.5 µM.
Series [20] concerns the target T1, Lethal(3)malignant brain tumor-like protein 3. As to the kind of experiment: Binding affinity to GFP-3MBT tagged L3MBTL3 (unknown origin) assessed as diffusion coefficient at 1 uM (reference value: 0.1272 um2/s).
Series [21] has the same target. Kind of series: Binding affinity to GFP-3MBT tagged L3MBTL3 (unknown origin) assessed as diffusion coefficient at 0.01 uM (reference value: 0.1272 um2/s).
The target is the same in series [22]. Kind of series: Binding affinity to GFP-tagged full length L3MBTL3 (unknown origin) assessed as diffusion coefficient at 0.1 uM (reference value: 0.037549815 um2/s).
Series [23] shares this target. Kind of series: Binding affinity to GFP-tagged full length L3MBTL3 (unknown origin) assessed as diffusion coefficient at 0.01 uM (reference value: 0.037549815 um2/s).

Chain of Muscarinic acetylcholine receptor M4 (P08173 whole entry): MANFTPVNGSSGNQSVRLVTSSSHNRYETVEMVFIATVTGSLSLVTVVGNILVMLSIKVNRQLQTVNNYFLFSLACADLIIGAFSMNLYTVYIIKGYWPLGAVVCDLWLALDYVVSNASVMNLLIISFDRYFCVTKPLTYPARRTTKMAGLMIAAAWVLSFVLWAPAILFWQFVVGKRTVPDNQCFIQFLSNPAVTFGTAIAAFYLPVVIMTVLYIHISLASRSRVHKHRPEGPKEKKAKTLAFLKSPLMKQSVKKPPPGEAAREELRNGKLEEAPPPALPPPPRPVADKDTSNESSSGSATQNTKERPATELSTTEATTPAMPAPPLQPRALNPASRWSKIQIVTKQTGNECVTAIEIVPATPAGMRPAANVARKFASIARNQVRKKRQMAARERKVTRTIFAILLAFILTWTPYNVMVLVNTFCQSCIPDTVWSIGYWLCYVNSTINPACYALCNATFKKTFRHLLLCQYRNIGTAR
Chain of Receptor-type tyrosine-protein kinase FLT3 (Homo sapiens) (P36888 whole entry): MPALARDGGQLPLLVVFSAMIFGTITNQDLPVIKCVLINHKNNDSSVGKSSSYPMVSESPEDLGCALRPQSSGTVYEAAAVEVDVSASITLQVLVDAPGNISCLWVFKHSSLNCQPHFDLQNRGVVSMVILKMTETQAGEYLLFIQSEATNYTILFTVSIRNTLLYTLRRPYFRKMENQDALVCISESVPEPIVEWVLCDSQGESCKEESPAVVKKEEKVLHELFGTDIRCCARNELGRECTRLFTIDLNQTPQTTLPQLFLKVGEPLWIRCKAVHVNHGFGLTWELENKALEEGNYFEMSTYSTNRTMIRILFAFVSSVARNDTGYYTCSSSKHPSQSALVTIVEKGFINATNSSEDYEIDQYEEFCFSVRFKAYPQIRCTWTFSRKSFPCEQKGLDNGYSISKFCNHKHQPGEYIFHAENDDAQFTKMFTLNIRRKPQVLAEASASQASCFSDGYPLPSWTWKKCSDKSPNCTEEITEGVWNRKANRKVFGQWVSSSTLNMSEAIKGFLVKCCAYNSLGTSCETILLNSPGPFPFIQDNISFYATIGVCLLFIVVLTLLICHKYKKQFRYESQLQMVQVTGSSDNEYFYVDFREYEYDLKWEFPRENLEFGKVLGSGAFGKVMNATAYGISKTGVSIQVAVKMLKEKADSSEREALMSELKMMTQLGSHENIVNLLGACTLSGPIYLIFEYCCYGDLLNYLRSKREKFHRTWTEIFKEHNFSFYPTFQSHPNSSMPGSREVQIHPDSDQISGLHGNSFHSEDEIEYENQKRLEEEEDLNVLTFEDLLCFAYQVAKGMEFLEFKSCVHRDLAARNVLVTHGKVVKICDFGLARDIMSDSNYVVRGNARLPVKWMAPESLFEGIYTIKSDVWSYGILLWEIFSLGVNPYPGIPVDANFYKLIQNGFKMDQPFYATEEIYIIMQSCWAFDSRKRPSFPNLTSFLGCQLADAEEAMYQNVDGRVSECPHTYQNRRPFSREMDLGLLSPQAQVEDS

Usually Kd stands for the concentration at which binding is half-saturated. Lower therefore signals a tighter complex. A word on the IC50: it is the midpoint of a concentration-inhibition curve. A lower IC50 goes with greater potency in that assay. One may read the ΔTm as the change in melting temperature against a reference sample. As a reminder, the Ki is a measure of affinity in units of concentration, obtained from inhibition or displacement. A word on the inhibition: it is the drop in the measured response relative to a control, in per cent. Read a low inhibition as little suppression. As to `O=C(c1ccc(C(=O)N2CCC(N3CCCC3)CC2)c(Nc2ccccc2)c1)N1CCC(N2CCCC2)CC1`, the outcome in series [1] and in series [5] was inactive. In series [2], the Kd amounted to 120 nM. Further, the Kb is 24.5 nM in series [3] and 2240 nM in series [4]. Moreover, the Stability result in series [6] was “Stable”. In addition, the IC50 in series [7] was above 30000 nM; in series [8], above 30000 nM; in [15], 3500 nM. Further, the ΔTm in [9] was below 0.5 °C. Besides, the Ki in series [10] was above 10000 nM; in [11], 4000 nM; in series [12], 97 nM; in [13] it was 890 nM; in series [14] it was 400 nM. The compound further gave an inhibition in series [16] of 64%. Also, the T1/2 in series [17] was 19.9 s; in [18], 3.6 s; in series [19] it was 20.3 s. The Diffusion coefficient in series [20] is 0.284 um2/s; in [21], 0.146 um2/s; in series [22], 0.05 um2/s; in [23] it was 0.043 um2/s.
